Experimental data published in article PMC4002123 (Journal of Medicinal Chemistry, 2014).
“Also recorded” adds a separate entry of the source.

Tests used:
[1] = system: chick embryo chorioallantoic membrane; experiment: Chick embryo chorioallantoic membrane; type: in vivo; details: collagen plug with bFGF + VEGF (BV), scored 4 days after treatment
In short: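 Fertilized chick eggs incubated 3 days at 37.5 °C, then shell-free in covered weighboats for 10 more days. Collagen onplants (2.1 mg/mL rat tail collagen, 10 ng/plug bFGF, 30 ng/plug VEGF) with or without test compound placed on CAM over nylon mesh; four per egg, at least three eggs. After 4 days, plugs on surviving embryos imaged and scored blind 0–3; means ± SEM.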

bovine brain tubulin = experiment: Tubulin polymerization assay in vitro; type: biochemical; details: compared to vehicle
MDA-MB-231 cells [2] = experiment: Antiproliferative assay; type: cell-based, human; details: read-out: growth inhibition IC50, MDA-MB-231; MDA-MB-231, 72 h
In short: (§1)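 Seeded at 5 × 10^3 cells/well and grown 24 h. Medium then replaced with fresh medium holding test compound at a range of concentrations; DMSO below 0.25%. Incubated at 37 °C for 72 h. Resazurin added for 2 h, then fluorescence read at ex 560 / em 590 nm.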

A549 cells = experiment: Antiproliferative assay; type: cell-based, human; details: read-out: growth inhibition IC50, A549; A549, 72 h
In short: as §1

HeLa cells [3] = experiment: Antiproliferative assay; type: cell-based, human; details: read-out: growth inhibition IC50, HeLa, 72 h
In short: as §1

[4] = Mouse plasma concentrations after single oral dose; type: in vivo; details: mice, single oral dose 5 mg/kg
In short: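 Female C57BL/6 mice dosed once by oral gavage at 5 mg/kg, test compound dissolved in ethanol and given in PBS. Blood drawn from orbital sinus at 1, 3, 6 and 24 h after dosing. Each group of mice sampled only once.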

MDA-MB-231 cells [5] = experiment: Immunofluorescence of interphase microtubules, MDA-MB-231; type: cell-based, human; details: 1 μM, 24 h
In short: (§2)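 Cells grown on chamber slides and exposed to DMSO vehicle or test compound, then fixed in 3.7% formaldehyde and permeabilised for 4 min with 0.1% Triton X-100 in PBS. Blocked 1 h in PBS/1% BSA with calf serum. Stained with mouse anti-β-tubulin (1:200), then Alexa 488 goat anti-mouse (1:200) for 2 h at room temperature. Imaged by fluorescence microscopy.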

HeLa cells [6] = experiment: Immunofluorescence of interphase microtubules, HeLa; type: cell-based, human; details: 1 μM, 24 h
In short: as §2

[7] = system: colchicine binding site of tubulin; experiment: Competitive LC-MS/MS binding assay, colchicine binding site; details: colchicine 1.2 μM, tubulin 1.3 mg/mL, 37 °C, 1 h; highest value reached

2-Methoxy-5-(6-(3,4,5-trimethoxyphenyl)pyridine-2-yl)phenol [4t]
inhibition of new vessel growth (angiogenesis score, scale 0-3) [1]: inhibition of new vessel growth; also recorded: scored significantly lower than the positive control (BV)
inhibition of tubulin polymerization (bovine brain tubulin; compound at 1 μM): failed to inhibit tubulin polymerization
inhibition of tubulin polymerization (bovine brain tubulin; compound at 10 μM): 32%
IC50 (MDA-MB-231 cells [2]): 69 ± 2.8 nM
IC50 (A549 cells): 2640 ± 380 nM
IC50 (HeLa cells [3]): 4.7 ± 0.9 nM
peak plasma concentration [4]: lower peak concentrations than CA-4

2-(2,4-Dimethoxyphenyl)-6-(2,5-dimethoxyphenyl)pyridine [4m]
IC50 (MDA-MB-231 cells [2]): 34 ± 4 nM
IC50 (A549 cells): 330 ± 10 nM
IC50 (HeLa cells [3]): 34 ± 2 nM

COc1ccc(/C=C\c2cc(OC)c(OC)c(OC)c2)cc1O [CA-4, Combretastatin-A4, reference compound]
inhibition of new vessel growth (angiogenesis score, scale 0-3) [1]: inhibition of new vessel growth
effect on interphase microtubule network (MDA-MB-231 cells [5]): very similar loss of the microtubule network
inhibition of tubulin polymerization (bovine brain tubulin; compound at 10 μM): nearly completely blocked tubulin polymerization
effect on interphase microtubule network (HeLa cells [6]): very similar loss of the microtubule network
relative binding capacity, % of colchicine binding [7]: 78%
plasma concentration at 6 h [4]: no longer detectable
plasma concentration at 24 h [4]: no longer detectable

COc1ccc(-c2cccc(-c3ccc(OC)c(O)c3)n2)c(OC)c1 [4s, 5-(6-(2,4-Dimethoxyphenyl)pyridine-2-yl)-2-methoxyphenol]
inhibition of new vessel growth (angiogenesis score, scale 0-3) [1]: inhibition of new vessel growth; also recorded: scored significantly lower than the positive control (BV)
inhibition of tubulin polymerization (bovine brain tubulin; compound at 1 μM): failed to inhibit tubulin polymerization
plasma concentration at 6 h [4]: dropping rapidly
plasma concentration at 24 h [4]: below detection limit

5-Bromo-2-(3,4,5-trimethoxyphenyl)pyridine [2e]
IC50 (MDA-MB-231 cells [2]): 12050 ± 20 nM
IC50 (A549 cells): > 25000 nM
IC50 (HeLa cells [3]): 14000 ± 300 nM

COc1ccc(-c2cccc(-c3ccc(OC)cc3OC)n2)cc1 [4h, 2-(2,4-Dimethoxyphenyl)-6-(4-methoxyphenyl)pyridine]
inhibition of new vessel growth (angiogenesis score, scale 0-3) [1]: inhibition of new vessel growth
effect on interphase microtubule network (MDA-MB-231 cells [5]): dramatic reduction of the interphase microtubule network
inhibition of tubulin polymerization (bovine brain tubulin; compound at 1 μM): failed to inhibit tubulin polymerization
inhibition of tubulin polymerization (bovine brain tubulin; compound at 10 μM): remained ineffective against tubulin polymerization
effect on interphase microtubule network (HeLa cells [6]): dramatic reduction of the interphase microtubule network
peak plasma concentration [4]: lower peak concentrations than CA-4

5-Bromo-2-(2,4-dimethoxyphenyl)pyridine [2f]
IC50 (MDA-MB-231 cells [2]): > 100000 nM
IC50 (A549 cells): > 100000 nM
IC50 (HeLa cells [3]): > 25000 nM
